Measured values pooled from the literature.
Lines come from different studies, so protocols differ. ≈ marks a conversion by molar mass, not a printed value.
Organism: Bacillus subtilis

Compound | assay | system | conditions | measurement | result
O=C(O)c1ccc(-n2cc(/C=N/Nc3ccc(Cl)cc3Cl)c(-c3cccc(F)c3)n2)cc1 | microbial growth | ATCC6623 |  | MIC | 1.56 mg/L (≈ 3.32 µM)
O=C1NC(=S)N/C1=C\c1c2ccccc2c(-c2ccc(N(c3ccccc3)c3ccccc3)cc2)c2ccccc12 | microbial killing, broth dilution | ATCC6633 |  | MBC | > 1000 mg/L
N#CC(=Cc1ccc([N+](=O)[O-])cc1)C1=NC(=O)C(=Cc2cn(-c3ccccc3)nc2-c2ccccc2)S1 | microbial growth, well diffusion |  | 100000 µg/mL | inhibition zone | 23 mm
CN(/N=C/c1cn(-c2ccc(C(=O)O)cc2)nc1-c1ccc(F)cc1)c1ccccc1 | microbial growth | ATCC6623 |  | MIC | 12.5 mg/L (≈ 30.2 µM)
O=C1NC(=S)S/C1=C\c1ccc(-c2ccc(N(c3ccccc3)c3ccccc3)cc2)cc1 | microbial killing, broth dilution | ATCC6633 |  | MBC | > 1000 mg/L
CC1(C)S[C@@H]2[C@H](NC(=O)[C@H](N)c3ccccc3)C(=O)N2[C@H]1C(=O)O | microbial growth, agar dilution | ATCC6633 | 26.93 µM | inhibition | 100%
O=C(O)CN1C(=O)/C(=C/c2c3ccccc3c(-c3ccc(N(c4ccccc4)c4ccccc4)cc3)c3ccccc23)NC1=S | microbial killing, broth dilution | ATCC6633 |  | MBC | > 1000 mg/L
CCOC(=O)c1c(N)csc1-c1cn(-c2ccccc2)nc1-c1ccc(C)cc1 | microbial growth, well diffusion |  | 100000 µg/mL | inhibition zone | 28 mm
O=C1NC(=S)N/C1=C\c1ccc(-c2ccc(N(c3ccccc3)c3ccccc3)cc2)cc1 | microbial killing, broth dilution | ATCC6633 |  | MBC | > 1000 mg/L
Cc1ccc(-c2nn(-c3ccccc3)cc2C=C(C#N)C2=NC(=O)CS2)cc1 | microbial growth, well diffusion |  | 100000 µg/mL | inhibition zone | 21 mm
O=C(O)c1ccc(-n2cc(/C=N/Nc3ccc(C(F)(F)F)cc3)c(-c3cccc(F)c3)n2)cc1 | microbial growth | ATCC6623 |  | MIC | 12.5 mg/L (≈ 26.7 µM)
Cc1cc(N)c2ccccc2[n+]1CCCCCCCCCC[n+]1c(C)cc(N)c2ccccc21 | microbial growth, disc diffusion |  | 50 µg/disc | inhibition zone | 11 mm
N#CC(=Cc1ccccc1O)C1=NC(=O)C(=Cc2cn(-c3ccccc3)nc2-c2ccccc2)S1 | microbial killing, broth dilution |  |  | MBC | 0.5 mg/L (≈ 1.05 µM)
CO[C@H]1O[C@H](COC(c2ccccc2)(c2ccccc2)c2ccccc2)[C@@H](OC(=O)c2ccc(C(C)(C)C)cc2)[C@H](OC(=O)c2ccc(C(C)(C)C)cc2)[C@H]1OC(=O)c1ccc(C(C)(C)C)cc1 | microbial killing, broth dilution |  |  | MBC | 16 mg/L (≈ 17.4 µM)
